# The source made the active and inactive calls. No cut-off for these calls is given here. Where a SMILES comes first, the peptide text is derived from it.
# Tests used:
# Mus musculus [1] = species on record: Mus musculus; experiment: Toxicity in NIH Swiss mouse erythrocytes assessed as hemolytic activity up to 500 uM incubated for 60 mins; conditions: erythrocyte, 1 h
# Procedure, shortened: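 Washed erythrocytes (2 × 10^7 cells) from male NIH Swiss mice incubated 60 min at 37 °C with peptides at 31−500 μM. LC50 taken as mean concentration giving 50% hemolysis across three independent incubations.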
# Mus musculus [2] = species on record: Mus musculus; experiment: Cytotoxicity in mouse GLUTag cells assessed as effect on plasma membrane integrity through LDH release up to 1 uM after 20 mins in presence of glucose by nonradioactive CytoTox96 assay; assay type: toxicity, cell-based
# Procedure, shortened: (§1)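 BRIN-BD11 and GLUTag cells exposed to peptides (1 nM to 1 μM; n = 3) for 20 min at 37 °C in KRB buffer with 5.6 mM glucose. Membrane integrity judged by LDH in supernatant, measured with CytoTox96 nonradioactive kit.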
# BRIN-BD11 [3] = experiment: Inhibition of Katp in rat BRIN-BD11 cells assessed as minimum concentration required to produce increase in rate of insulin release over the basal rate after 20 mins in presence of 5.6 mM glucose by radioimmunoassay; assay type: cell-based
# Procedure, shortened: (§2)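 BRIN-BD11 clonal β-cells attached overnight at 37 °C, then 20 min at 37 °C in KRB buffer with 5.6 mM glucose, peptides up to 1 μM. Insulin in supernatant by radioimmunoassay, expressed per 10^6 cells per 20 min. Parallel controls: 10 mM alanine, 1 μM GLP-1, 30 mM KCl.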
# BRIN-BD11 [4] = experiment: Inhibition of Katp in rat BRIN-BD11 cells assessed as insulin release at 1 uM after 20 mins in presence of 5.6 mM glucose by radioimmunoassay relative to basal level; assay type: cell-based; design: scale not given: the % may be the effect or the level left; procedure, shortened: as §2
# [5] = Induction of GLP1 release in mouse GLUTag cells assessed as minimum concentration required to produce increase in rate of GPL1 release over the basal rate after 2 hrs in presence of 2 mM glucose by ELISA
# [6] = Induction of GLP1 release in mouse GLUTag cells at 1 uM after 2 hrs in presence of 2 mM glucose by ELISA relative to basal level
# Rattus norvegicus = species on record: Rattus norvegicus; experiment: Cytotoxicity in rat BRIN-BD11 cells assessed as effect on plasma membrane integrity through LDH release up to 1 uM after 20 mins in presence of glucose by nonradioactive CytoTox96 assay; assay type: toxicity, cell-based; conditions: brin-bd11, 20 min; procedure, shortened: as §1
# BRIN-BD11 [7] = experiment: Inhibition of Katp in rat BRIN-BD11 cells assessed as minimum concentration required to produce 83% increase in rate of insulin release over the basal rate after 20 mins in presence of 5.6 mM glucose by radioimmunoassay; assay type: cell-based; procedure, shortened: as §2
# Mus musculus [8] = species on record: Mus musculus; experiment: Antiinflammatory activity in C57BL/6 mouse unstimulated peritoneal cells assessed as reduction of IFN-gamma at 1 ug/ml after 24 hrs by ELISA; assay type: functional
# Procedure, shortened: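 Peritoneal cells lavaged with 5 mL cold PBS from unstimulated adult C57BL/6 mice (mixed macrophages, B-, T-, NK cells), resuspended in RPMI 1640 + 10% FBS, 2 × 10^5 cells/well. Peptides at 1, 5 and 10 μg/mL for 24 h at 37 °C; three independent incubations, 6 mice per group. IFN-γ in cell-free supernatant by ELISA in triplicate, compared with medium only.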
# [9] = Induction of GLP1 release in mouse GLUTag cells at 10 nM after 2 hrs by ELISA relative to basal level
# BRIN-BD11 [10] = experiment: Inhibition of Katp in rat BRIN-BD11 cells assessed as increase in insulin release after 20 mins by radioimmunoassay; assay type: cell-based
# BRIN-BD11 [11] = experiment: Inhibition of Katp in rat BRIN-BD11 cells assessed as increase in rate of insulin release after 20 mins in presence of 5.6 mM glucose by radioimmunoassay relative to basal level; assay type: cell-based; procedure, shortened: as §2
# [12] = Induction of increase in glucose-induced insulin secretion in rat BRIN-BD11 cells assessed as insulin release per million cells at 10 mM after 20 mins by radioimmunoassay (reference value: 1 +/- 0.03 ng); assay type: functional; procedure, shortened: as §2
# [13] = Induction of increase in glucose-induced insulin secretion in rat BRIN-BD11 cells assessed as insulin release per million cells at 30 mM after 20 mins by radioimmunoassay (reference value: 1 +/- 0.03 ng); assay type: functional; procedure, shortened: as §2
SMILES,Activity (Mus musculus [1]),Activity (Mus musculus [2]),Activity (BRIN-BD11 [3]),Activity (BRIN-BD11 [4]) [%],Activity [5],Activity [6] [%],Activity (Rattus norvegicus),also measured
CC[C@H](C)[C@H](NC(=O)[C@@H](N)CCCNC(=N)N)C(=O)N[C@@H](CS)C(=O)N[C@H](C(=O)N[C@@H](C)C(=O)N[C@H](C(=O)N1CCC[C@H]1C(=O)N[C@@H](CC(C)C)C(=O)N1CCC[C@H]1C(=O)N[C@@H](CCSC)C(=O)N[C@@H](CS)C(=O)N[C@@H](CC(C)C)C(=O)O)[C@@H](C)CC)[C@@H](C)O (H-RICTAIPLPMCL-OH),Non-Toxic,Non-Toxic,1 ×10⁻⁷ M,233,1 ×10⁻⁶ M,217.5,Non-Toxic,
CC[C@H](C)[C@H](NC(=O)[C@@H](N)CCCNC(=N)N)C(=O)N[C@@H](CS)C(=O)N[C@H](C(=O)N1CCC[C@H]1C(=O)N[C@H](C(=O)N1CCC[C@H]1C(=O)N[C@@H](Cc1ccccc1)C(=O)N1CCC[C@H]1C(=O)N[C@@H](CCSC)C(=O)N[C@@H](CS)C(=O)N[C@@H](Cc1ccc(O)cc1)C(=O)O)[C@@H](C)CC)[C@@H](C)O (H-RICTPIPFPMCY-OH),Non-Toxic,Non-Toxic,,395,,159,Non-Toxic,Activity (BRIN-BD11 [7]): 1 ×10⁻⁹ M
CC[C@H](C)[C@H](NC(=O)[C@H](CS)NC(=O)[C@@H](NC(=O)[C@@H](N)CCCNC(=N)N)[C@@H](C)O)C(=O)N1CCC[C@H]1C(=O)N[C@H](C(=O)N1CCC[C@H]1C(=O)N[C@@H](CC(C)C)C(=O)N[C@H](C(=O)N[C@@H](CCSC)C(=O)N[C@@H](CS)C(=O)O)C(C)C)[C@@H](C)CC (H-RTCIPIPLVMC-OH),Non-Toxic,Non-Toxic,1 ×10⁻⁷ M,201,1 ×10⁻⁷ M,193,Non-Toxic,Activity (Mus musculus [8]): Active
CC[C@H](C)[C@H](NC(=O)[C@H](CS)NC(=O)[C@@H](NC(=O)[C@@H](N)CCCNC(=N)N)[C@@H](C)O)C(=O)N1CCC[C@H]1C(=O)N[C@H](C(=O)N1CCC[C@H]1C(=O)N1CCC[C@H]1C(=O)N[C@H](C(=O)N[C@@H](CS)C(=O)N[C@@H](Cc1ccccc1)C(=O)O)C(C)C)[C@@H](C)CC (H-RTCIPIPPVCF-OH),Non-Toxic,Non-Toxic,1 ×10⁻⁶ M,163,1 ×10⁻⁸ M,,Non-Toxic,Activity [9]: 289.3%; Activity (Mus musculus [8]): Active
CC[C@H](C)[C@H](NC(=O)[C@H](C)NC(=O)[C@H](CO)NC(=O)[C@H](CS)NC(=O)[C@@H](NC(=O)[C@@H](N)CCCNC(=N)N)C(C)C)C(=O)N1CCC[C@H]1C(=O)N[C@@H](CC(C)C)C(=O)N1CCC[C@H]1C(=O)N[C@@H](Cc1c[nH]c2ccccc12)C(=O)N[C@@H](CS)C(=O)N[C@@H](Cc1cnc[nH]1)C(=O)O (H-RVCSAIPLPWCH-OH),,,,,,,,inhibition (BRIN-BD11 [10]): Dose-dependent effect; inhibition (BRIN-BD11 [11]): Dose-dependent effect
C[C@H](N)C(=O)O [ALANINE],,,,,,,,Activity [12]: 3.05 ng
[Cl-].[K+] [POTASSIUM CHLORIDE],,,,,,,,Activity [13]: 4.05 ng
